Reference: ChEMBL document CHEMBL1770123, “SPF32629A and SPF32629B: enantioselective synthesis, determination of absolute configuration, cytotoxicity and antibacterial evaluation” (Eur J Med Chem, 2011)
Converted amounts (≈) assume the structure as drawn. The source made the active and inactive calls. The calls are words filed in the database; no cut-off is given here.

Columns and labels:
Staphylococcus aureus [1] = experiment: Antimicrobial activity against methicillin-resistant Staphylococcus aureus strain 1 TB3G at 1000 ug/disc after 24 hrs by disc diffusion method; type: functional; details: read-out: DIZ
Outline: (§1)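 Disc diffusion on 2.4% Mueller-Hinton agar inoculated with the strain. Paper discs 6 mm across were loaded with test compound and placed on the agar. Plates were incubated at 37 °C for 24 h. Read-out was the diameter of the inhibition zone in mm.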

Salmonella typhimurium [2] = experiment: Antimicrobial activity against Salmonella Typhimurium after 24 hrs by microdilution method; type: functional, Salmonella enterica subsp. enterica serovar Typhimurium; details: Salmonella enterica
Outline: (§2)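 Growth was judged by turbidity, and the MIC was taken as the minimum concentration giving the lowest growth. Amikacin served as reference.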

Staphylococcus aureus [3] = experiment: Antimicrobial activity against methicillin-resistant Staphylococcus aureus strain 1 TB3G at 500 ug/disc after 24 hrs by disc diffusion method; type: functional; details: read-out: DIZ; outline: as §1
A549 [4] = experiment: Cytotoxicity against human A549 cells assessed as cell death at 25 ug after 48 hrs by MTT assay; type: functional
Outline: (§3)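 A549 cells were grown in DMEM with 2 mmol L-glutamine, 10% FBS, penicillin (50 IU/mL) and streptomycin, at 37 °C and 5% CO2. 1×10^4 cells/well were plated and treated 24 h later with compound diluted in medium for 48 h. Controls were DMSO-matched and untreated wells. MTT 0.4 mg/mL in PBS was added for 4 h in the dark, then DMSO for 4 h. A540 was read and reported as % live cells relative to untreated.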

A549 [5] = experiment: Cytotoxicity against human A549 cells assessed as cell death at 10 ug after 48 hrs by MTT assay; type: functional; outline: as §3
Salmonella typhimurium [6] = experiment: Antimicrobial activity against Salmonella Typhimurium at 1000 ug/disc after 24 hrs by disc diffusion method; type: functional, Salmonella enterica subsp. enterica serovar Typhimurium; details: Salmonella enterica, read-out: DIZ
Staphylococcus aureus [7] = experiment: Antimicrobial activity against methicillin-resistant Staphylococcus aureus strain 1 TB3G after 24 hrs by microdilution method; type: functional
Outline: (§4)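 Growth was judged by turbidity. The MIC was taken as the lowest concentration giving the lowest growth.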

Bacillus subtilis [8] = experiment: Antimicrobial activity against Bacillus subtilis at 500 ug/disc after 24 hrs by disc diffusion method; type: functional; details: read-out: DIZ
Escherichia coli [9] = experiment: Antimicrobial activity against Escherichia coli at 500 ug/disc after 24 hrs by disc diffusion method; type: functional; details: read-out: DIZ
A549 [10] = experiment: Cytotoxicity against human A549 cells assessed as cell death at 1 ug after 48 hrs by MTT assay; type: functional; outline: as §3
Staphylococcus aureus [11] = experiment: Antimicrobial activity against methicillin-resistant Staphylococcus aureus strain 4 TB5G at 1000 ug/disc after 24 hrs by disc diffusion method; type: functional; details: read-out: DIZ; outline: as §1
Salmonella typhimurium [12] = experiment: Antimicrobial activity against Salmonella Typhimurium at 500 ug/disc after 24 hrs by disc diffusion method; type: functional, Salmonella enterica subsp. enterica serovar Typhimurium; details: Salmonella enterica, read-out: DIZ
Klebsiella pneumoniae [13] = experiment: Antimicrobial activity against Klebsiella pneumoniae at 1000 ug/disc after 24 hrs by disc diffusion method; type: functional; details: read-out: DIZ
Klebsiella pneumoniae [14] = experiment: Antimicrobial activity against Klebsiella pneumoniae at 500 ug/disc after 24 hrs by disc diffusion method; type: functional; details: read-out: DIZ
Staphylococcus aureus [15] = experiment: Antimicrobial activity against methicillin-resistant Staphylococcus aureus strain 2 TB4G at 1000 ug/disc after 24 hrs by disc diffusion method; type: functional; details: read-out: DIZ; outline: as §1
Staphylococcus aureus [16] = experiment: Antimicrobial activity against Staphylococcus aureus at 1000 ug/disc after 24 hrs by disc diffusion method; type: functional; details: read-out: DIZ
[17] = test system: Staphylococcus epidermidis; experiment: Antimicrobial activity against Staphylococcus epidermidis after 24 hrs by microdilution method; type: functional; outline: as §2
Staphylococcus aureus [18] = experiment: Antimicrobial activity against methicillin-resistant Staphylococcus aureus strain 2 TB4G at 500 ug/disc after 24 hrs by disc diffusion method; type: functional; details: read-out: DIZ; outline: as §1
Listeria monocytogenes [19] = experiment: Antimicrobial activity against Listeria monocytogenes at 500 ug/disc after 24 hrs by disc diffusion method; type: functional; details: read-out: DIZ
Listeria monocytogenes [20] = experiment: Antimicrobial activity against Listeria monocytogenes at 1000 ug/disc after 24 hrs by disc diffusion method; type: functional; details: read-out: DIZ
[21] = test system: Staphylococcus epidermidis; experiment: Antimicrobial activity against Staphylococcus epidermidis at 1000 ug/disc after 24 hrs by disc diffusion method; type: functional; details: read-out: DIZ
Listeria monocytogenes [22] = experiment: Antimicrobial activity against Listeria monocytogenes after 24 hrs by microdilution method; type: functional; outline: as §2
A549 [23] = experiment: Cytotoxicity against human A549 cells assessed as cell death at 2 ug after 48 hrs by MTT assay; type: functional; outline: as §3
[24] = Inhibition of human elastase
A549 [25] = experiment: Cytotoxicity against human A549 cells after 48 hrs by MTT assay; type: functional, cell-based; details: A549, 48 h
Outline: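 A549 cells were kept in DMEM with 2 mM L-glutamine, 10% FBS, penicillin 50 IU/mL and streptomycin at 37 °C under 5% CO2. 1×10^4 cells per well were treated 24 h after seeding with compounds diluted in medium for 48 h. MTT (0.4 mg/mL in PBS) was added for 4 h in the dark, formazan was dissolved in DMSO for 4 h and absorbance read at 540 nm. Viability was expressed as % of untreated cells, and IC50 was derived.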

Bacillus subtilis [26] = experiment: Antimicrobial activity against Bacillus subtilis after 24 hrs by microdilution method; type: functional; outline: as §2
Klebsiella pneumoniae [27] = experiment: Antimicrobial activity against Klebsiella pneumoniae after 24 hrs by microdilution method; type: functional; outline: as §2
Bacillus subtilis [28] = experiment: Antimicrobial activity against Bacillus subtilis at 1000 ug/disc after 24 hrs by disc diffusion method; type: functional; details: read-out: DIZ
Staphylococcus aureus [29] = experiment: Antimicrobial activity against Staphylococcus aureus after 24 hrs by microdilution method; type: functional; outline: as §2
Chymase = molecular target: T1, Chymase (Homo sapiens, UniProt P23946); experiment: Inhibition of human chymase
T1 sequence (P23946 whole entry): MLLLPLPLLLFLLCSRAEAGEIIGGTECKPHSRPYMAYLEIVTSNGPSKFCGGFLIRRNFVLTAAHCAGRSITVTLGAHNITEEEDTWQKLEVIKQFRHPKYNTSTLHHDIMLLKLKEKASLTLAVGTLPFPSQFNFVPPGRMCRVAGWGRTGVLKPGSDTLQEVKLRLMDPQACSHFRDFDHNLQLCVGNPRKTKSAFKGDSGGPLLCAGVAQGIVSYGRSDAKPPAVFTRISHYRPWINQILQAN

Escherichia coli [30] = experiment: Antimicrobial activity against Escherichia coli at 1000 ug/disc after 24 hrs by disc diffusion method; type: functional; details: read-out: DIZ
A549 [31] = experiment: Cytotoxicity against human A549 cells assessed as cell death at 5 ug after 48 hrs by MTT assay; type: functional; outline: as §3
Escherichia coli [32] = experiment: Antimicrobial activity against Escherichia coli after 24 hrs by microdilution method; type: functional; outline: as §2
Staphylococcus aureus [33] = experiment: Antimicrobial activity against Staphylococcus aureus at 500 ug/disc after 24 hrs by disc diffusion method; type: functional; details: read-out: DIZ; outline: as §1
[34] = test system: Staphylococcus epidermidis; experiment: Antimicrobial activity against Staphylococcus epidermidis at 500 ug/disc after 24 hrs by disc diffusion method; type: functional; details: read-out: DIZ
Staphylococcus aureus [35] = experiment: Antimicrobial activity against methicillin-resistant Staphylococcus aureus strain 2 TB4G after 24 hrs by microdilution method; type: functional; outline: as §4
Staphylococcus aureus [36] = experiment: Antimicrobial activity against methicillin-resistant Staphylococcus aureus strain 4 TB5G at 500 ug/disc after 24 hrs by disc diffusion method; type: functional; details: read-out: DIZ; outline: as §1
Staphylococcus aureus [37] = experiment: Antimicrobial activity against methicillin-resistant Staphylococcus aureus strain 4 TB5G after 24 hrs by microdilution method; type: functional; outline: as §4
Bacillus subtilis [38] = experiment: Antimicrobial activity against Bacillus subtilis at 100 ug/disc after 24 hrs by disc diffusion method; type: functional; details: read-out: DIZ
Escherichia coli [39] = experiment: Antimicrobial activity against Escherichia coli at 100 ug/disc after 24 hrs by disc diffusion method; type: functional; details: read-out: DIZ
Klebsiella pneumoniae [40] = experiment: Antimicrobial activity against Klebsiella pneumoniae at 100 ug/disc after 24 hrs by disc diffusion method; type: functional; details: read-out: DIZ
Salmonella typhimurium [41] = experiment: Antimicrobial activity against Salmonella Typhimurium at 100 ug/disc after 24 hrs by disc diffusion method; type: functional, Salmonella enterica subsp. enterica serovar Typhimurium; details: Salmonella enterica, read-out: DIZ
Staphylococcus aureus [42] = experiment: Antimicrobial activity against Staphylococcus aureus at 100 ug/disc after 24 hrs by disc diffusion method; type: functional; details: read-out: DIZ
Listeria monocytogenes [43] = experiment: Antimicrobial activity against Listeria monocytogenes at 100 ug/disc after 24 hrs by disc diffusion method; type: functional; details: read-out: DIZ
Staphylococcus aureus [44] = experiment: Antimicrobial activity against methicillin-resistant Staphylococcus aureus strain 1 TB3G at 100 ug/disc after 24 hrs by disc diffusion method; type: functional; details: read-out: DIZ
[45] = test system: Staphylococcus epidermidis; experiment: Antimicrobial activity against Staphylococcus epidermidis at 100 ug/disc after 24 hrs by disc diffusion method; type: functional; details: read-out: DIZ
Staphylococcus aureus [46] = experiment: Antimicrobial activity against methicillin-resistant Staphylococcus aureus strain 4 TB5G at 100 ug/disc after 24 hrs by disc diffusion method; type: functional, organism-based
Staphylococcus aureus [47] = experiment: Antimicrobial activity against methicillin-resistant Staphylococcus aureus strain 2 TB4G at 100 ug/disc after 24 hrs by disc diffusion method; type: functional; details: read-out: DIZ

## CC(C)CC(=O)OC(c1ccccc1)c1cc(O)c(C(=O)O)c(=O)[nH]1 (racemic)
Staphylococcus aureus [1]
  zone of inhibition at 1000 µg/disc: 10 mm
Salmonella typhimurium [2]
  MIC: > 100 µg/mL
Staphylococcus aureus [3]
  zone of inhibition at 500 µg/disc: 5 mm
A549 [4]
  Activity: 81.53%
A549 [5]
  Activity: 71.07%
Salmonella typhimurium [6]
  zone of inhibition at 1000 µg/disc: 20 mm
Staphylococcus aureus [7]
  MIC: > 100 µg/mL
Bacillus subtilis [8]
  zone of inhibition at 500 µg/disc: 7 mm
Escherichia coli [9]
  zone of inhibition at 500 µg/disc: 8 mm
A549 [10]
  Activity: 7.07%
Staphylococcus aureus [11]
  zone of inhibition at 1000 µg/disc: 12 mm
Salmonella typhimurium [12]
  zone of inhibition at 500 µg/disc: 9 mm
Klebsiella pneumoniae [13]
  zone of inhibition at 1000 µg/disc: 21 mm
Klebsiella pneumoniae [14]
  zone of inhibition at 500 µg/disc: 12 mm
Staphylococcus aureus [15]
  zone of inhibition at 1000 µg/disc: 12 mm
Staphylococcus aureus [16]
  zone of inhibition at 1000 µg/disc: 15 mm
[17]
  MIC: > 100 µg/mL
Staphylococcus aureus [18]
  zone of inhibition at 500 µg/disc: 7 mm
Listeria monocytogenes [19]
  zone of inhibition at 500 µg/disc: 11 mm
Listeria monocytogenes [20]
  zone of inhibition at 1000 µg/disc: 20 mm
[21]
  zone of inhibition at 1000 µg/disc: 17 mm
Listeria monocytogenes [22]
  MIC: 50 µg/mL (≈ 145 µM)
A549 [23]
  Activity: 21.53%
[24]
  IC50: 4.5 µg/mL (≈ 13 µM)
A549 [25]
  IC50: 11 µM
Bacillus subtilis [26]
  MIC: 25 µg/mL (≈ 72.4 µM)
Klebsiella pneumoniae [27]
  MIC: 50 µg/mL (≈ 145 µM)
Bacillus subtilis [28]
  zone of inhibition at 1000 µg/disc: 13 mm
Staphylococcus aureus [29]
  MIC: > 100 µg/mL
Chymase
  IC50: 1.22 µM
Escherichia coli [30]
  zone of inhibition at 1000 µg/disc: 15 mm
A549 [31]
  Activity: 44%
Escherichia coli [32]
  MIC: 50 µg/mL (≈ 145 µM)
Staphylococcus aureus [33]
  zone of inhibition at 500 µg/disc: 7 mm
[34]
  zone of inhibition at 500 µg/disc: 8 mm
Staphylococcus aureus [35]
  MIC: > 100 µg/mL
Staphylococcus aureus [36]
  zone of inhibition at 500 µg/disc: 6 mm
Staphylococcus aureus [37]
  MIC: > 100 µg/mL

## NCC[C@H](O)C(=O)N[C@@H]1C[C@H](N)[C@@H](O[C@H]2O[C@H](CN)[C@@H](O)[C@H](O)[C@H]2O)[C@H](O)[C@H]1O[C@H]1O[C@H](CO)[C@@H](O)[C@H](N)[C@H]1O [AMIKACIN]
Bacillus subtilis [38]
  zone of inhibition at 100 µg/disc: 21 mm
Salmonella typhimurium [2]
  MIC: 12 µg/mL (≈ 20.5 µM)
Escherichia coli [39]
  zone of inhibition at 100 µg/disc: 22 mm
Klebsiella pneumoniae [40]
  zone of inhibition at 100 µg/disc: 21 mm
Staphylococcus aureus [7]
  MIC: > 100 µg/mL
Salmonella typhimurium [41]
  zone of inhibition at 100 µg/disc: 19 mm
Staphylococcus aureus [42]
  zone of inhibition at 100 µg/disc: 20 mm
Listeria monocytogenes [43]
  zone of inhibition at 100 µg/disc: 20 mm
[17]
  MIC: 12 µg/mL (≈ 20.5 µM)
Staphylococcus aureus [44]
  zone of inhibition at 100 µg/disc: 17 mm
Listeria monocytogenes [22]
  MIC: 6 µg/mL (≈ 10.2 µM)
[45]
  zone of inhibition at 100 µg/disc: 22 mm
Staphylococcus aureus [46]
  diameter of the inhibition zone (DIZ): inactive
Bacillus subtilis [26]
  MIC: 6 µg/mL (≈ 10.2 µM)
Klebsiella pneumoniae [27]
  MIC: 6 µg/mL (≈ 10.2 µM)
Staphylococcus aureus [47]
  zone of inhibition at 100 µg/disc: 19 mm
Staphylococcus aureus [29]
  MIC: 50 µg/mL (≈ 85.4 µM)
Escherichia coli [32]
  MIC: 6 µg/mL (≈ 10.2 µM)
Staphylococcus aureus [35]
  MIC: > 100 µg/mL
Staphylococcus aureus [37]
  MIC: > 100 µg/mL
